# Experimental data from PMC3355778 (Frontiers in plant science, 2011).
# What was measured:
# Format in all cases: biochemical
# CPK10 = biological target: T1, CPK10 (Arabidopsis thaliana, UniProt Q9M9V8); assay: Standard filter-based kinetic assay for kinase activity, CPK10
# T1 sequence (Q9M9V8 1-545): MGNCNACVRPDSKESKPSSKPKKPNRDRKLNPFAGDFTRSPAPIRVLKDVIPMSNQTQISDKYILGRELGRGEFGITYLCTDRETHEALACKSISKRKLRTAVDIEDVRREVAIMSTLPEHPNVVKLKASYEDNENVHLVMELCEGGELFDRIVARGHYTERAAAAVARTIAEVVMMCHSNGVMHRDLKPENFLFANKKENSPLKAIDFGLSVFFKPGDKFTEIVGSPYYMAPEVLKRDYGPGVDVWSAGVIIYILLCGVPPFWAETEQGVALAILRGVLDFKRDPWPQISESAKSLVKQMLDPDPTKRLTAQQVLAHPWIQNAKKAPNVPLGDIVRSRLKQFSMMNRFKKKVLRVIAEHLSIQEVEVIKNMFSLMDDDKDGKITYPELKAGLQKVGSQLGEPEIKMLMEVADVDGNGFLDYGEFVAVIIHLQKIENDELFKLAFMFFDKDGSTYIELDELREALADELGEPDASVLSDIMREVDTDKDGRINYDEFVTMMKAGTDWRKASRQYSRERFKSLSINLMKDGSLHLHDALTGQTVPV
# Outline: (§1)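 Recombinant Arabidopsis CPK, GST-N/6xHis-C fusion, affinity-purified. Reactions used 1 ng/µL kinase and 0.1 mg/mL BSA in Ca²⁺/EGTA-buffered kinase buffer (1.1 mM CaCl₂, 1 mM EGTA). Peptide substrate was 0–200 µM. Started with 50 µM ATP plus 0.375 µCi [γ-³³P]ATP, 12 min at RT. Aliquots went onto P81 paper, were washed in 75 mM phosphoric acid, and counted by scintillation. kcat is in nmol P/min/mg enzyme; KM by Lineweaver–Burk.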
# CPK1 = biological target: T2, CPK1 (Arabidopsis thaliana, UniProt Q06850); assay: Standard filter-based kinetic assay for kinase activity, CPK1
# T2 sequence (Q06850 1-610): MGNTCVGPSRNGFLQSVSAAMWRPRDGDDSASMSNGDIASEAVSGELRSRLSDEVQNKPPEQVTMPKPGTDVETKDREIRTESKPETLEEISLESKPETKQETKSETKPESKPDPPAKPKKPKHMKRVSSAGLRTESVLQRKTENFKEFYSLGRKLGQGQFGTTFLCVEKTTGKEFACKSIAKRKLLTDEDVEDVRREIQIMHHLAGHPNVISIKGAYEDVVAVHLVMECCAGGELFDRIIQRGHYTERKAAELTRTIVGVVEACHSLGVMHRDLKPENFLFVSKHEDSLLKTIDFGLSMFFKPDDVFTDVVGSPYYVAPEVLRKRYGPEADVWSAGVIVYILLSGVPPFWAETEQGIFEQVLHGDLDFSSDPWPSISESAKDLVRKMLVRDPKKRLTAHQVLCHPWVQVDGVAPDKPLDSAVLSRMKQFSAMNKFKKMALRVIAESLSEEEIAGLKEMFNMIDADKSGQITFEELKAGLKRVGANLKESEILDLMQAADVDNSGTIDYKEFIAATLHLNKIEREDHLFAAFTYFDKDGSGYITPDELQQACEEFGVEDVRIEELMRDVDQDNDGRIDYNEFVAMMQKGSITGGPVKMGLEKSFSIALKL
# Outline: as §1
# CPK34 = CPK34 (Arabidopsis thaliana, UniProt Q3E9C0); assay: Standard filter-based kinetic assay for kinase activity, CPK34
# CPK34, sequence (Q3E9C0 whole entry): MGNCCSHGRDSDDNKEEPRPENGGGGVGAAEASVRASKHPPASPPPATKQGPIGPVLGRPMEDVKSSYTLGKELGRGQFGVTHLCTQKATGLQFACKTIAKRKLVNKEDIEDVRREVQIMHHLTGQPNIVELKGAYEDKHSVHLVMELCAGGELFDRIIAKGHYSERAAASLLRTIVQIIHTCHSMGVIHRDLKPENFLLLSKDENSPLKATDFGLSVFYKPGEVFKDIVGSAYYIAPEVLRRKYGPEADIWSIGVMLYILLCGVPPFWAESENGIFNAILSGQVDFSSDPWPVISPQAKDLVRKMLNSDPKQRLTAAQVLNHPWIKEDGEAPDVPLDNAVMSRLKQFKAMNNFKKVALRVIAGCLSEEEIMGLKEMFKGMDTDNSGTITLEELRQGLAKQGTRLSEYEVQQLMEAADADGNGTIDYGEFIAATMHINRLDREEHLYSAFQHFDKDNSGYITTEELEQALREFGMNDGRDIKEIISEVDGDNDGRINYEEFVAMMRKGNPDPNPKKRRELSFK
# Outline: as §1
# CPK16 = biological target: T3, CPK16 (Arabidopsis thaliana, UniProt Q7XJR9); assay: Standard filter-based kinetic assay for kinase activity, CPK16
# T3 sequence (Q7XJR9 1-571): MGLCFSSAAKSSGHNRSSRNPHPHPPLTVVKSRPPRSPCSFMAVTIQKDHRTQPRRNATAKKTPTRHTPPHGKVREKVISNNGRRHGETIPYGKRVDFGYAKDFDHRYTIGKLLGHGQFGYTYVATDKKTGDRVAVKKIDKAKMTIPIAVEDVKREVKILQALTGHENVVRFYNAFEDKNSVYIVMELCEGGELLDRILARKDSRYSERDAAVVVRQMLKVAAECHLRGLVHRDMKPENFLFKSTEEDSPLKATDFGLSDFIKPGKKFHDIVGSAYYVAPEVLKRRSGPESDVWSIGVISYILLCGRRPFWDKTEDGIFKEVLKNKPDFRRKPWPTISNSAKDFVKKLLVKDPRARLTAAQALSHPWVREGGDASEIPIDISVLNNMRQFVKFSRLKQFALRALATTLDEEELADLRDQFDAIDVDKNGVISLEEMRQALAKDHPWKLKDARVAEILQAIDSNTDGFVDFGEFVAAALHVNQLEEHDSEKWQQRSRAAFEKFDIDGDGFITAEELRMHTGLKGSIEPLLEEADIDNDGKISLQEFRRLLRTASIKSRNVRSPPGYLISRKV
# [1] = Table 5, independent reaction 1 (first value in cell)
# [2] = Table 5, independent reaction 2 (second value in cell)
# [3] = Table 4, independent reaction 1 (first value in cell)
# [4] = Table 4, independent reaction 2 (second value in cell)
Substance,"kcat, CPK10 (CPK10; [1])","kcat, CPK10 (CPK10; [2])","kcat, CPK1 (CPK1; [1])","kcat, CPK1 (CPK1; [2])","Kcat, CPK34 (CPK34; [1])","Kcat, CPK34 (CPK34; [2])","Kcat, CPK16 (CPK16; [3])","Kcat, CPK16 (CPK16; [4])","Kcat, CPK34 (CPK34; [3])","Kcat, CPK34 (CPK34; [4])"
"PLARTLSVAGLPGKK [ach-393, Syntide-2, reference compound]",252 nmol phosphate incorporated/min/mg enzyme,217 nmol phosphate incorporated/min/mg enzyme,362 nmol phosphate incorporated/min/mg enzyme,482 nmol phosphate incorporated/min/mg enzyme,155 nmol phosphate incorporated/min/mg enzyme,225 nmol phosphate incorporated/min/mg enzyme,–,–,–,–
VKIISRIF[S]QRSFRR [jfh-515],–,–,–,–,–,–,5114 nmol phosphate incorporated/min/mg CPK,4854 nmol phosphate incorporated/min/mg CPK,223 nmol phosphate incorporated/min/mg CPK,231 nmol phosphate incorporated/min/mg CPK
RYRRMERTSSMPRAS [jfh-097],–,–,–,–,–,–,3734 nmol phosphate incorporated/min/mg CPK,2677 nmol phosphate incorporated/min/mg CPK,502 nmol phosphate incorporated/min/mg CPK,718 nmol phosphate incorporated/min/mg CPK
aDFLKRLLSaGMNPN [jfh-597],1264 nmol phosphate incorporated/min/mg enzyme,1639 nmol phosphate incorporated/min/mg enzyme,5790 nmol phosphate incorporated/min/mg enzyme,5900 nmol phosphate incorporated/min/mg enzyme,475 nmol phosphate incorporated/min/mg enzyme,614 nmol phosphate incorporated/min/mg enzyme,–,–,–,–
"KRFSFKKSFKLSGFSFKK [ach-400, reference compound]",–,–,–,–,–,–,1795 nmol phosphate incorporated/min/mg CPK,1429 nmol phosphate incorporated/min/mg CPK,398 nmol phosphate incorporated/min/mg CPK,541 nmol phosphate incorporated/min/mg CPK
